In ChEMBL document CHEMBL1157767, “Phenylcinnamides as novel antimitotic agents” (J Med Chem, 2010):
Activity calls are given as the source filed them. The rule behind the calls is not given here.

How the values were obtained:
HeLa [1] = experiment: Cytotoxicity against human HeLa cells after 72 hrs SRB assay; assay type: functional, cell-based
Summary of the method: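 HeLa cells (5 × 10⁴ cells/mL suspension) seeded with compound from DMSO dilution series, 10 concentrations 100 μM to 5 nM, five replicates each; 72 h at 37 °C, 5% CO₂. TCA fixation, sulforhodamine B staining, bound dye released in 10 mM Tris pH 10.5, A510. Plate positive and DMSO controls calibrate % death; IC50 from four-parameter logistic fit; SD from ≥3 experiments, or mean of two.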

U-937 [2] = experiment: Cytotoxicity against human U937 cells after 72 hrs MTS assay; assay type: functional, cell-based; conditions: U-937, 72 h
Summary of the method: (§1)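 Cells in RPMI-1640/10% FBS seeded at 1 × 10⁵ (U-937, HL-60) or 1.5 × 10⁵ (HL-60/VCR) cells/mL with compound from DMSO series, 10 concentrations 100 μM to 5 nM, five replicates; 72 h at 37 °C. MTS/PMS added until vehicle OD ≈1.5, A490. Internal positive and DMSO controls; IC50 by four-parameter logistic fit; SD from ≥3 experiments, or mean of two.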

Bos taurus = species: Bos taurus; experiment: Inhibition of bovine brain tubulin polymerization at 10 uM by turbidimetry
[3] = Inhibition of tubulin polymerization at 100 uM by turbidimetry
HL-60 [4] = experiment: Cytotoxicity against human HL60 cells after 72 hrs MTS assay; assay type: functional, cell-based; conditions: HL-60, 72 h; summary of the method: as §1
HL-60 [5] = experiment: Selectivity ratio of IC50 for vincristine-resistant human HL60 cells to IC50 for human HL60 cells; assay type: functional
Summary of the method: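 Ratio of MTS-assay IC50 (72 h) in P-gp-overexpressing, vincristine/colchicine-resistant HL-60/VCR over IC50 in parental HL-60.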

HeLa [6] = experiment: Induction of mitotic arrest in human HeLa cells assessed as disruption of microtubule assembly at 25 uM after 6 hrs fluorescence confocal microscopy; assay type: functional, cell-based
Summary of the method: (§2)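 HeLa on nitric acid-washed coverslips, treated at 70% confluency for 6 h with compound (25 μM) or DMSO (0.2% final). Glutaraldehyde fixation in BRB-80, Triton X-100 permeabilization, NaBH₄ reduction, goat-serum block, FITC anti-α-tubulin plus Alexa-Fluor 488 secondary, propidium iodide with RNase A; laser scanning confocal imaging, 63× oil objective.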

HL-60 [7] = experiment: Cytotoxicity against vincristine-resistant human HL60 cells after 72 hrs MTS assay; assay type: functional, cell-based; conditions: HL-60, 72 h; summary of the method: as §1
HeLa [8] = experiment: Cell cycle arrest in human HeLa cells by accumulation of cells at G2 phase at 100 nM after 9 hrs by propidium iodide staining based flow cytometry; assay type: functional
Summary of the method: (§3)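 HeLa synchronized in G1/S by double thymidine block, released by washing and plated in fresh medium with test agent (25 μM or 100 nM) or DMSO vehicle for 9 h at 37 °C. Cells fixed in 3% formaldehyde-PBS, permeabilized in cold MeOH, stained with mouse anti-phospho(Ser10) histone H3 then Alexa-Fluor 488 secondary, RNase A-treated, propidium iodide DNA stain. Dual-laser flow cytometry; PI marks G2/M, phospho-H3 marks M-phase.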

HeLa [9] = experiment: Cell cycle arrest in human HeLa cells by accumulation of cells at M phase at 100 nM after 9 hrs by propidium iodide staining based flow cytometry; assay type: functional; summary of the method: as §3
HeLa [10] = experiment: Induction of mitotic arrest in human HeLa cells assessed as increase in number of cells with mitotic DNA by indirect immunofluorescence staining; assay type: functional, cell-based
U-937 [11] = experiment: Cell cycle arrest in human U937 cells by accumulation of cells at G2/M phase at 25 uM after 9 hrs by propidium iodide staining based flow cytometry; assay type: functional
HeLa [12] = experiment: Cell cycle arrest in human HeLa cells by accumulation of cells at G2/M phase at 25 uM after 9 hrs by propidium iodide staining based flow cytometry; assay type: functional; conditions: in the assay text read “M phase” for “G2/M phase”; summary of the method: as §3
HeLa [13] = experiment: Cell cycle arrest in human HeLa cells by accumulation of cells at G2/M phase at 25 uM after 9 hrs by M-phase fluorescence staining based flow cytometry; assay type: functional; summary of the method: as §3
HeLa [14] = experiment: Induction of mitotic arrest in human HeLa cells assessed as mitotic index by indirect immunofluorescence staining (Rvb=2.2%); assay type: functional
HeLa [15] = experiment: Induction of mitotic arrest in human HeLa cells assessed as chromosomal condensation at 25 uM after 6 hrs fluorescence confocal microscopy; assay type: functional, cell-based; summary of the method: as §2

Row | SMILES | IC50 (HeLa [1]) | IC50 (U-937 [2]) | also measured
1 | COc1cc(NC(=O)/C=C/c2ccc(O)cc2)cc(OC)c1 | > 50 µM | > 50 µM | 
2 | COc1cccc(/C=C/C(=O)Nc2cccc(OC)c2)c1 | > 50 µM | > 50 µM | 
3 | COc1cccc(/C=C/C(=O)Nc2cc(C)cc(C)c2)c1 |  | > 50 µM | 
4 | COC(=O)/C=C/c1cccc(OC)c1 | > 50 µM | > 50 µM | 
5 | COc1cc(/C=C/C(=O)Nc2ccccc2)cc(OC)c1OC | > 50 µM | > 50 µM | 
6 | CC(=O)O[C@H]1C(=O)[C@@]2(C)[C@H]([C@H](OC(=O)c3ccccc3)[C@]3(O)C[C@H](OC(=O)[C@H](O)[C@@H](NC(=O)c4ccccc4)c4ccccc4)C(C)=C1C3(C)C)[C@]1(OC(C)=O)CO[C@@H]1C[C@@H]2O |  |  | inhibition (Bos taurus): inactive; inhibition [3]: Active
7 | COc1cc(NC(=O)/C=C/c2cccc(OCc3ccccc3)c2)cc(OC)c1OC | 2.1 µM | 1.8 µM | IC50 (HL-60 [4]): 5.6 µM; Ratio IC50 (HL-60 [5]): 0.98; Activity (HeLa [6]): Active; IC50 (HL-60 [7]): 5.5 µM
8 | COc1cc2c(c(OC)c1OC)-c1ccc(OC)c(=O)cc1[C@@H](NC(C)=O)CC2 [COLCHICINE] |  |  | Activity (HeLa [8]): 37%; IC50 (HL-60 [4]): 0.053 µM; Ratio IC50 (HL-60 [5]): >1000; IC50 (HL-60 [7]): > 100 µM; Activity (HeLa [9]): 59%
9 | COc1cc(/C=C/C(=O)Nc2cc(OC)c(OC)c(OC)c2)cc(OC)c1OC | > 50 µM | 15.3 µM | 
10 | COc1cc(NC(=O)/C=C/c2ccccc2)cc(OC)c1OC | > 50 µM | 45 µM | 
11 | COc1cccc(/C=C/C(=O)Nc2c(C)cccc2C)c1 | > 50 µM | > 50 µM | 
12 | COc1cccc(/C=C/C(=O)Nc2cc(OC)cc(OC)c2)c1 |  | > 50 µM | 
13 | COc1cc(NC(=O)/C=C/c2ccc(O)cc2)cc(OC)c1OC | > 50 µM | 32 µM | 
14 | COc1ccccc1NC(=O)/C=C/c1cc(OC)c(OC)c(OC)c1 | > 50 µM | > 50 µM | 
15 | COc1cc(NC(C)=O)cc(OC)c1OC | > 50 µM | > 50 µM | 
16 | COc1cccc(/C=C/C(=O)Nc2cc(OC)c(OC)c(OC)c2)c1 | 11.3 µM | 3 µM | Activity (HeLa [10]): Active; Activity (U-937 [11]): Active; Activity (HeLa [12]): 49%; inhibition [3]: Active; IC50 (HL-60 [4]): 3.1 µM; Ratio IC50 (HL-60 [5]): 3.74; Activity (HeLa [13]): Active; Activity (HeLa [6]): Active; Activity (HeLa [14]): 18.2%; Activity (HeLa [15]): Active; IC50 (HL-60 [7]): 11.6 µM
17 | COc1cc(NC(=O)/C=C/c2cccc(O)c2)cc(OC)c1OC | 18.7 µM | 56.7 µM | 

Row | SMILES | IC50 (HeLa [1]) | IC50 (U-937 [2]) | also measured
18 | COc1cccc(/C=C/C(=O)NCc2cc(OC)c(OC)c(OC)c2)c1 | > 50 µM | > 50 µM | 
19 | COc1cccc(NC(=O)/C=C/c2cc(OC)c(OC)c(OC)c2)c1 |  | > 50 µM | 
20 | COc1ccccc1/C=C/C(=O)Nc1ccccc1OC | 36.1 µM | > 50 µM | 
21 | COc1ccc(NC(=O)/C=C/c2cc(OC)c(OC)c(OC)c2)cc1 | > 50 µM | 22.4 µM | 
22 | COc1ccccc1/C=C/C(=O)Nc1cc(OC)c(OC)c(OC)c1 | 6.1 µM | 5.1 µM | 
23 | COc1ccc(NC(=O)/C=C/c2cccc(OC)c2)cc1 |  | 18.1 µM | 
24 | COc1cccc(/C=C/C(=O)Nc2ccccc2)c1 | > 50 µM | > 50 µM | 
25 | COc1cc(NC(=O)/C=C/c2cccc(OC(F)(F)F)c2)cc(OC)c1OC | 4.4 µM | 13.2 µM | IC50 (HL-60 [4]): 13.2 µM; Ratio IC50 (HL-60 [5]): 0.99; IC50 (HL-60 [7]): 13.1 µM
26 | COc1cccc(/C=C/C(=O)Nc2ccccc2OC)c1 |  | > 50 µM | 
27 | COc1cccc(CCC(=O)Nc2cc(OC)c(OC)c(OC)c2)c1 | > 50 µM |  | 
28 | COc1cccc(CCC(=O)Nc2ccccc2OC)c1 | > 50 µM | > 50 µM | 
29 | COc1cc(NC(=O)/C=C/c2cc(OC)c(OC)c(OC)c2)cc(OC)c1 | 38.9 µM | 9.7 µM | 
30 | COc1cc2c(cc1O)CC[C@@H]1[C@@H]2CC[C@]2(C)[C@@H](O)CC[C@@H]12 [2-METHOXYESTRADIOL] |  |  | IC50 (HL-60 [4]): 3.4 µM; Ratio IC50 (HL-60 [5]): 0.26; IC50 (HL-60 [7]): 0.9 µM
31 | COc1ccccc1NC(=O)/C=C/c1cccc(OC(F)(F)F)c1 | 9.8 µM | 40.4 µM | 
32 | C#CCOc1cccc(/C=C/C(=O)Nc2cc(OC)c(OC)c(OC)c2)c1 | 2 µM | 6 µM | 
33 | C=CCOc1cccc(/C=C/C(=O)Nc2cc(OC)c(OC)c(OC)c2)c1 | 5.4 µM | 13.3 µM | 
34 | COc1cccc(/C=C/C(=O)Nc2ccc3c(c2)OCCO3)c1 | 20.1 µM | 15.9 µM | 
